Assay outcomes (PubChem)
An excerpt weighted towards active compounds, which were near 4.6% of everything screened.
TAAR1 agonist: human TAAR1 agonists, primary screen, Fluo-8 calcium fluorescence, CHO RD-HGA16 cells. AID 624467, 2012. 0.99% of 360,000 active. Trace amine-associated receptor 1 (Homo sapiens), Q96RJ0. activation, % at 3 µM. vehicle wells 0%, saturating PEA agonist 100%;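 active = activation above the mean activation of all test compounds in the run plus 3 SD, cut at about 38% in these data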
Target sequence (Q96RJ0 whole entry, looked up): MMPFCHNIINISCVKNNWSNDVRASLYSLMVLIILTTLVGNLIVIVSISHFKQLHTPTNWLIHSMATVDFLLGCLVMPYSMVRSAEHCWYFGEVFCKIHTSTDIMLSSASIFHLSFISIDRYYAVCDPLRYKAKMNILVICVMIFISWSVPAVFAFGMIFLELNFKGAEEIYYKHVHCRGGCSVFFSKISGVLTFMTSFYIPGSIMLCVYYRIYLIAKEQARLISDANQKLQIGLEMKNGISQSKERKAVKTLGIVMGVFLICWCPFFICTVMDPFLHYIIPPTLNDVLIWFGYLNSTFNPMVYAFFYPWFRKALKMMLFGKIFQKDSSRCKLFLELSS
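System: CHO RD-HGA16 cells carrying human TAAR1 plus Gα16; Incubation: 17-24 h seeding, 75 min 37 °C dye, 30 min RT; Measured by: Fluo-8 fluorescence, 5 s baseline then 140 s kinetic read; Control set: DMSO and PEA EC100; Replication: single well for each compound.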
TAAR1 antagonist: human TAAR1 antagonists, primary screen, Fluo-8 calcium fluorescence, CHO RD-HGA16 cells. Trace amine-associated receptor 1 (Homo sapiens), Q96RJ0. antagonist. inhibition, % at 3 µM. 1.5% of 360,000 active;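 active = inhibition above a per-plate cutoff, the mean inhibition of test compounds on that plate plus 3 SD, cut at about 49% in these data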
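System: RD-HGA16 CHO cells with stable hTAAR1 and Gα16 | Probe or stimulus: EC80 β-phenethylamine stimulus | Dosing: 3 µM, single point | Times: Dye loading 75 min at 37 °C, then 30 min room temperature | Measured by: Fluo-8 calcium-sensitive fluorescence | Read-out basis: % inhibition of agonist calcium response | Replicates: n of 1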
CHO parental Ca: ATP-evoked calcium signal inhibitors, parental CHO, primary screen, counter-screen for OX1R antagonist project, cell-based, fluorescence, Fluo-8 calcium dye. AID 463079, 2010. 0.63% of 330,000 active. parental CHO-K1, ATP-induced calcium, Fluo-8 fluorescence. inhibition, % at 5.6 µM;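 active = inhibition above that plate's mean sample inhibition plus 3 SD, cut at about 26% in these data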
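Assay system: parental CHO cells; Read-out basis: percent inhibition of ATP-evoked calcium rise, normalized to controls; Benchmarks: ATP and no-ATP DMSO wells; Compound dosing: single nominal dose of 5.6 µM per compound; Signal: Fluo-8 calcium dye fluorescence; Also added: ATP as calcium-mobilizing challenge; Repeats: singlicate.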
OX1R antag-1: antagonists of human orexin 1 receptor (OX1R); Orexin/Hypocretin receptor type 1 (Homo sapiens), O43613; OX1R-expressing cells, FRET antagonist read-out; inhibition, % at 6.6 µM; 1.8% of 330,000 active; AID 485270, 2010; in the data active = inhibition mostly above about 38%, no sharp cut-off; inactive = mostly below about 40%
OX1R antag-2: OX1R (HCRTR1) antagonists, primary screen, fluorescence, CHO/OX1R cells, Fluo-8 calcium, orexin A; Orexin/Hypocretin receptor type 1 (Homo sapiens), O43613; Fluo-8 calcium fluorescence; inhibition, % at 5 µM; 0.43% of 330,000 active;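 active = inhibition above its plate's threshold, mean inhibition of all tested compounds on the plate plus 3 SD, cut at about 37% in these data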
GPR7 antag: GPR7 receptor antagonists, primary screen, cell-based, fluorescence, single concentration; Neuropeptides B/W receptor type 1 (Homo sapiens), P48145; GPR7-expressing cells, fluorescence antagonist assay; inhibition, % at 4.4 µM; 1.1% of 290,000 active; in the data active = inhibition above about 16%, passing the limit was not always enough;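 also: cells stimulated with the agonist NPW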
Target sequence (P48145 whole entry, looked up): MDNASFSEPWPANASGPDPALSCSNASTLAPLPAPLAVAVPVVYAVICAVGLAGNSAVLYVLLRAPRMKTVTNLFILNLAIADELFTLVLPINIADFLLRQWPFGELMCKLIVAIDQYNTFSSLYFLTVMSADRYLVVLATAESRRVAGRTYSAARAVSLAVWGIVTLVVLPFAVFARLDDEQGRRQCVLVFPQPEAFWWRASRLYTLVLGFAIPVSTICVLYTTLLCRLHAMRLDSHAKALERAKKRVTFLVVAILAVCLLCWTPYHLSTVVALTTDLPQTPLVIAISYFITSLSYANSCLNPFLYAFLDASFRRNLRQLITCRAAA
Numbers stand for hits; . = inactive; / = not tested or not shown.

SMILES	TAAR1 agonist	TAAR1 antagonist	CHO parental Ca	OX1R antag-1	OX1R antag-2	GPR7 antag
CC(C)OCC(O)CN1CCN(CCN2C(=O)c3cccc4cccc(c34)C2=O)CC1 (centres undefined)	.	.	.	40.6	.	.
O=C(COC(=O)Cn1cnc2ccccc2c1=O)Nc1ccc(Cl)c(C(F)(F)F)c1	.	.	.	.	.	.
COc1cc(/C=C2\SC(=S)NC2=O)ccc1OS(=O)(=O)c1ccccc1	/	/	.	80.2	.	.
COc1ccccc1CN(Cc1cc2cc(C)ccc2[nH]c1=O)Cc1nnnn1Cc1ccco1	.	.	.	71.8	.	.
COc1ccc(C2=Nn3c(nnc3-c3ccccc3F)SC2)cc1OCC1CC1	.	52	.	.	.	/
O=C(N[C@H](Cc1ccccc1)C(=O)N1CCN(c2ccc(Cl)cn2)CC1)[C@H]1O[C@@H](n2ccc(=O)[nH]c2=O)[C@H](O)[C@@H]1O	.	.	/	/	/	/
O=C(CSc1nnc2ccc(-c3ccncc3)nn12)Nc1ccc(F)cc1	.	.	.	61	.	/
CS(=O)(=O)Nc1ccccc1C(=O)OCC(=O)N1CCC(c2ccccc2)=N1	.	.	.	62.8	.	/
CCN(CC(=O)Nc1c(F)cccc1F)C(=O)CSc1nnc(-c2ccco2)n1CC	.	.	.	.	.	.
CN(c1ccccc1)S(=O)(=O)c1cccc(NC(=O)Cn2cnc3ccccc3c2=O)c1	.	.	.	.	.	.
CCCCc1c(-c2ccccc2OC)ncn1Cc1ccc(C(C)(C)C)cc1	.	.	/	/	/	/
Cc1ccc2nsnc2c1S(=O)(=O)N1CCN(C(=O)C2CCCO2)CC1 (centres undefined)	.	.	.	69	.	.
NC(=O)CN1C(=O)C(O)(CC(=O)c2ccccc2O)c2ccccc21 (centres undefined)	.	.	.	56	.	.
Cc1cc(NCc2ccccn2)nc2ccccc12	.	.	.	.	.	.
CN(CC(=O)Nc1ccc(Cl)c(C(F)(F)F)c1)C(=O)c1cc(=O)[nH]c2ccccc12	.	.	.	.	.	/
O=C(CCN1C(=O)/C(=C\c2ccccc2)SC1=S)NNC(=O)c1ccccc1O	.	.	.	64	.	.
CCOC(=O)c1ccc(NC(=O)CN(c2ccc(C)cc2)S(=O)(=O)c2c(C)n[nH]c2C)cc1	.	52	.	.	.	.
Cc1sc2nc3ccc(N4CCCCC4)nn3c(=O)c2c1C	.	.	.	76	.	.
Cc1onc(-c2c(Cl)cccc2Cl)c1CO/N=C(\C#N)c1c(Cl)cccc1Cl	.	49	.	.	.	.
COc1ccc2sc(-c3ccc(S(C)(=O)=O)cc3)c(-c3ccc(SC)cc3)c2c1	.	.	.	.	.	/
CC1=NN(C(N)=S)C(=O)C1N=Nc1ccc(O)cc1 (centres undefined)	.	.	/	/	/	.
Cc1oc(CC(C)C)cc1C(=O)NCCCC(=O)O	.	.	.	.	.	.
O=S(=O)(c1ccc(C2CCCCC2)cc1)N1CCCC1	.	.	51.6	.	.	.
CCOc1cc(C(=O)N/N=C/c2ccoc2)cc(OCC)c1OCC	.	.	/	/	/	.
CC1CCN(C(=O)c2ccccc2NS(=O)(=O)c2ccccc2)CC1	.	.	.	50	.	.
SMILES	TAAR1 agonist	TAAR1 antagonist	CHO parental Ca	OX1R antag-1	OX1R antag-2	GPR7 antag
O=C(NCc1ccco1)c1ccc(Cl)c(S(=O)(=O)Nc2ccccc2)c1	.	.	.	.	.	.
CCC(=O)Nc1cccc(NC(=O)CSc2nc3c(c(=O)n(C)c(=O)n3C)n2C)c1	.	.	.	.	.	.
Cc1ccc(Nc2nc(-c3cccnc3)cs2)cc1C	.	.	.	58	.	.
Cc1ccccc1OCC(=O)Nc1ccc(N2CCN(C(=O)c3ccco3)CC2)cc1	.	59.5	.	.	.	.
CCCNc1nc(C)cc(-c2cc(C(=O)NC3CCCC3)on2)n1	.	.	.	.	.	/
Cc1onc(-c2c(Cl)cccc2Cl)c1/C(N)=N/OC(=O)C(C)(C)C	.	.	.	.	.	.
CC1(C)CCN2CCC(C)(C)c3c(O)ccc1c32	.	.	38.4	.	40.5	.
CCc1c(C2(O)CCCCC2)[nH]c2cc(C(F)(F)F)ccc12	/	/	.	64	45	.
NS(=O)(=O)c1ccc(CNC(=S)NC2CCCC2)cc1	.	.	.	.	.	.
COc1ccccc1C(=O)NC(=O)CSc1nncn1C	.	.	39.9	.	.	/
Cc1ccc(C)c(OCCCNCc2ccccc2)c1	.	.	.	.	.	.
COC(=O)N1C[C@H](OCCCOCc2ccccc2)[C@H]2C[C@@H]1c1ccccc1O2	.	.	/	/	/	/
Cc1ccc(S(=O)(=O)N2C[C@H]3C(=O)C[C@@H]4C(=O)N(c5ccccc5)C(=O)[C@@H]4[C@@H]3C[C@H]2c2cccc(Cl)c2)cc1	.	60	/	/	/	/
CCN(CC)C(=O)CN1C(=O)/C(=C/c2ccccc2)SC1=S	.	.	.	.	.	.
Cc1ccc(C(O)(c2ccccc2)c2ccccc2C(C)N(C)C)c(C)c1 (centres undefined)	41.2	.	.	.	.	.
COc1ccc(N(CC(=O)Nc2ccc(S(=O)(=O)N3CCOCC3)cc2)S(=O)(=O)c2ccc(F)cc2)cc1	.	51	.	.	.	.
CCC1CCCCN1C(=O)Nc1cc(Cl)ccc1OC (centres undefined)	.	.	.	.	.	.
Cc1cc(C)c(OCC(=O)Nc2cccc(NC(=O)c3ccco3)c2)c(Br)c1	.	52	32	64	.	.
Cc1nc2nc3c(cn2n1)C(=O)CCC3	.	.	.	.	.	.
O=C(COc1ccccc1)Nc1ccc(S(=O)(=O)N2CCCC2)cc1	.	.	.	.	.	16.8
COc1cccc(NC(=O)CCN2C(=O)c3ccc([N+](=O)[O-])cc3C2=O)c1	.	.	.	50	.	.
O=C(CCN1C(=O)COc2ccccc21)N1CCCCC1	.	.	.	.	.	.
Cc1ccc(NC(=O)COC(=O)Cn2cnc3c2c(=O)n(C)c(=O)n3C)cc1Cl	.	.	.	.	.	.
Cc1cccc2cc3c(N)c(C(=O)Nc4ccc(N5CCOCC5)cc4)sc3nc12	.	.	.	.	.	.
